A short description of series [1]: Antiproliferative activity against human KBVIN cells after 72 hrs by SRB assay. It is filed as functional, cell-based. Background: In SRB staining, fixed cells bind dye roughly in proportion to their protein.
Series [2] is described as follows: Selectivity index, ratio of CC50 for human MT4 cells to IC50 for HIV1 NL4-3 infected in human MT4 cells. In kind it is toxicity, cell-based. Particulars: read-out: Ratio CC50/IC50; call rule not given here. In a few lines:
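Selectivity index computed as CC50 (MT4 CytoTox-Glo, 3 days) divided by anti-HIV IC50 (NL4-3 Nanoluc-sec luciferase in MT4, day 3); SI below 5 regarded as no selective activity.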

Series [3] deals with Human immunodeficiency virus 1. The series is described as follows: Antiviral activity against HIV1 NL4-3 infected in human MT4 cells assessed as inhibition of viral replication after 3 days by luciferase reporter gene assay. It is filed as functional, organism-based. Particulars: for IC50: mt4; for pIC50: Human immunodeficiency virus 1, NL4-3, MT4, 72 h, read-out: IC50. In a few lines:
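MT4 cells (1 × 10^5 cells/mL) infected with HIV-1 NL4-3 Nanoluc-sec reporter virus at 50 TCID50/well alongside a range of compound concentrations (multicycle replication). Supernatants harvested on day 3 post-infection and read for secreted luciferase (Nano-Glo).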
In general terms: In a reporter assay the amount or activity of a reporter protein is the signal.

Series [4] concerns MCF7. Put plainly: Antiproliferative activity against human MCF7 cells after 72 hrs by SRB assay. Particulars: MCF7, 72 h. In kind it is functional, cell-based.
For series [5], the system named is KB. Put plainly: Antiproliferative activity against human KB cells after 72 hrs by SRB assay. In kind it is functional, cell-based.
In series [6] the test system is MDA-MB-231. Put plainly: Antiproliferative activity against human MDA-MB-231 cells after 72 hrs by SRB assay. It is filed as functional, cell-based. As to conditions: MDA-MB-231, 72 h.
The subject of series [7] is A549. Put plainly: Antiproliferative activity against human A549 cells after 72 hrs by SRB assay. In kind it is functional, cell-based. As to conditions: A549, 72 h.
A short description of series [8]: Cytotoxicity against human MT4 cells assessed as reduction in cell viability after 3 days by cytoTox-Glo reagent based assay.

The structures appear in SMILES notation. pIC50: −log10 of the molar value. Bounds are passed on as bounds.

What is called pIC50 is the IC50 on a negative log10 scale, so that one unit is a factor of ten. The term CC50 denotes the concentration at which the toxic effect on the cells reaches its halfway point.

On to `CO[C@@H]1O[C@@]2(C=C(C)C(=O)O2)C[C@@H]1[C@H]1CC[C@@]2(C)[C@@H]3CC[C@H]4C(C)(C)C(=O)C=C[C@@]45C[C@@]35CC[C@]12C`, for which the negative-log IC50 (pIC50) in series [1] is 5.24; in series [4] it was under 5.00; in series [5], under 5.00; in series [6], under 5.00; in series [7], 5.04. In addition, the selectivity ratio in series [2] was under 5. Moreover, in series [3], the IC50 result is on record as “Not Active”.
Regarding `CC1=C[C@@]2(C[C@H]([C@H]3CC[C@@]4(C)[C@@H]5CC[C@H]6C(C)(C)C(=O)C=C[C@]67C[C@]57CC[C@]34C)CO2)OC1=O`, the pIC50 in series [1] is under 5.00; in series [3], 6.10; in series [4], under 5.00; in series [5], under 5.00; in series [6], under 5.00; in series [7] it was under 5.00. Further, in series [2], the selectivity ratio is 5.8. Moreover, the half-maximal cytotoxic concentration (CC50) at 72 h in series [8] was 4.6 µM.
With `CC(=O)/C=C1/C=C([C@H]2CC[C@@]3(C)[C@@H]4CC[C@H]5C(C)(C)C(=O)C=C[C@@]56C[C@@]46CC[C@]23C)C(=O)N1`, the pIC50 was 5.16 in series [1]; under 5.00 in series [4]; 5.10 in series [5]; 5.00 in series [6]; 5.03 in series [7]. Also, the selectivity ratio in series [2] is under 5. In addition, the IC50 entry in series [3] is given as “Not Active”.
As for `CO[C@H]1O[C@]2(C=C(C)C(=O)O2)C[C@@H]1[C@H]1CC[C@@]2(C)[C@@H]3CC[C@H]4C(C)(C)C(=O)C=C[C@]45C[C@]35CC[C@]12C`, the pIC50 was under 5.00 in series [1]; 5.62 in series [3]; under 5.00 in series [4]; under 5.00 in series [5]; under 5.00 in series [6]; under 5.00 in series [7]. Further, the selectivity ratio in series [2] turned out to be 5.3. In series [8], the CC50 at 72 h is 12.6 µM.
As to `CC1=C[C@@]2(C[C@H]([C@H]3CC[C@@]4(C)[C@@H]5CC[C@H]6C(C)(C)C(=O)C=C[C@@]67C[C@@]57CC[C@]34C)CO2)OC1=O`, the pIC50 in series [1] is under 5.00; in series [4], under 5.00; in series [5], under 5.00; in series [6], under 5.00; in series [7] it was 5.09.
For `CO[C@H]1O[C@@]2(C=C(C)C(=O)O2)C[C@@H]1[C@H]1CC[C@@]2(C)[C@@H]3CC[C@H]4C(C)(C)C(=O)C=C[C@@]45C[C@@]35CC[C@]12C`, the pIC50 in series [1], in series [4], in series [5], in series [6] and in series [7] was under 5.00 each time. Moreover, the selectivity ratio in series [2] is under 5. The IC50 entry in series [3] is on record as “Not Active”.
As to `CC(C)=CC(=O)CC(C(=O)O)[C@H]1CC[C@@]2(C)[C@@H]3CC[C@H]4C(C)(C)C(=O)C=C[C@@]45C[C@@]35CC[C@]12C` (some centres undefined), the pIC50 in series [1], in series [4], in series [5], in series [6] and in series [7] was under 5.00 in each case.
As for `CC(C)=CC(=O)C[C@@H](C)[C@H]1CC[C@@]2(C)[C@@H]3CC[C@H]4C(C)(C)C(=O)C=C[C@]45C[C@]35CC[C@]12C`, the pIC50 in series [1] was 5.08; in series [4], under 5.00; in series [5], under 5.00; in series [6] it was under 5.00; in series [7], under 5.00. The selectivity ratio in series [2] was under 5. Besides, in series [3], the IC50 entry was “Not Active”.
As to `CO[C@H]1O[C@]2(C=C(C)C(=O)O2)C[C@@H]1[C@H]1CC[C@@]2(C)[C@@H]3CC[C@H]4C(C)(C)C(=O)C=C[C@@]45C[C@@]35CC[C@]12C`, the pIC50 was 5.21 in series [1]; 5.00 in series [4]; under 5.00 in series [5]; under 5.00 in series [6]; 5.05 in series [7].
As to `CC(C)=CC(=O)C[C@@H](C)[C@H]1CC[C@@]2(C)[C@@H]3CC[C@H]4C(C)(C)C(=O)C=C[C@@]45C[C@@]35CC[C@]12C`, the pIC50 in series [1], in series [4], in series [5], in series [6] and in series [7] was under 5.00 in each case.
With `CC(=O)O[C@H]1C(=O)[C@@]2(C)[C@H]([C@H](OC(=O)c3ccccc3)[C@]3(O)C[C@H](OC(=O)[C@H](O)[C@@H](NC(=O)c4ccccc4)c4ccccc4)C(C)=C1C3(C)C)[C@]1(OC(C)=O)CO[C@@H]1C[C@@H]2O` [PACLITAXEL], the pIC50 was 5.56 in series [1], 7.95 in series [4], 8.09 in series [6] and 8.20 in series [7].
As to `CC1(C)CC[C@]2(C)CC=C3[C@]4(C)CC[C@H]5C(C)(C)C(=O)CC[C@]5(C)[C@H]4CC[C@@]3(C)[C@@H]2C1` [TARAXERONE], the pIC50 in series [1], in series [4], in series [5], in series [6] and in series [7] was under 5.00 in each case.
On to `Cc1cn([C@H]2C[C@H](N=[N+]=[N-])[C@@H](CO)O2)c(=O)[nH]c1=O` [ZIDOVUDINE], for which, in series [8], the cytotoxic concentration (CC50) at 72 h is over 3.74 µM.

Values taken from ChEMBL document CHEMBL4145651, “Kleinhospitine E and Cycloartane Triterpenoids from Kleinhovia hospita” (J Nat Prod, 2018).
